From the EternaBench riboswitch data

How the values were obtained:
MS2 coat protein [1] = assay: apparent Kd, MS2 coat protein; higher = weaker binding; RNA-MaP array; details: designed as: OFF switch for tryptophan
In short: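 Designed RNAs were transcribed in place on an Illumina sequencing chip from sequenced DNA templates. At room temperature and with or without input ligand, they were incubated with fluorescently labeled MS2 coat protein from 1.5 nM to 3 μM, for 0.8–1.5 h at the lowest and 10–20 min at the highest concentrations. Apparent Kd is the median of the binding-curve fits made per cluster, with designs measured on fewer than 10 clusters excluded.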

MS2 coat protein [2] = assay: apparent Kd, MS2 coat protein; higher = weaker binding; RNA-MaP array; FMN 200 µM where present
In short: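 Designs on Illumina sequencing-chip clusters, transcribed by stalled E. coli RNA polymerase, were exposed to SNAP-549-labelled MS2 coat protein in doubling steps from 0.7 or 1.5 nM up to 3 µM, without and then with constant ligand. The buffer held 100 mM Tris-HCl pH 7.5, 80 mM KCl, 4 mM MgCl2, BSA, DTT, yeast tRNA and Tween-20. Apparent Kd values are medians of filtered per-cluster binding-curve fits to green signal normalised to red-channel RNA signal and control-cluster median Fmax.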

[3] = designed as: ON switch for flavin mononucleotide, no ligand
[4] = ligand present: flavin mononucleotide, designed as: ON switch for flavin mononucleotide
[5] = designed as: OFF switch for flavin mononucleotide, no ligand
[6] = ligand present: flavin mononucleotide, designed as: OFF switch for flavin mononucleotide

Row | Sequence | apparent Kd (MS2 coat protein [2]; [5]) | apparent Kd (MS2 coat protein [2]; [6]) | further results
1 | AUGUCCUAAACGGCCGCCACUUACAUGAGGAUCACCCAUGUUUACCGAUAUGGUUGUUGCUUUCCAAGGACCGGGUUUAAUCUGC |  |  | apparent Kd (MS2 coat protein [1]; no ligand): 12.7 nM; apparent Kd (MS2 coat protein [1]; ligand present: tryptophan): 13.5 nM
2 | GGAAUAUUUACAGGAUAUCAUUUGUAAAUUCGAUGAGAAGGGUAGAUGUCUUACACGACUUGUUACAUGAGGAUCACCCAUGUU |  |  | apparent Kd (MS2 coat protein [2]; [3]): 43.3 nM; apparent Kd (MS2 coat protein [2]; [4]): 33.3 nM
3 | UCCCGGUAAGAAGGAUAUACAUGAGGAUCACCCAUGUAUUAAACAUAUACUGGCCGUGGCCUUGUGUAGAAGGUCUGUCGGUCA | 6.75 nM | 5.97 nM | 
4 | AAUUGACACGUAGGAUAUCGAUCUAUAUUAACUCGAGAAGGACGUACAUGAGGAUCACCCAUGUUUAAUGGAGUAGAUAUGUUG | 82.8 nM | 308 nM | 
5 | CAGUGCAAUGUAGGAUAUGCUCAGGAAUACUGAGCAGAAGGACAUGAGGAUCACCCAUGUCAAAUGAAAGAUAAUAAAGCACUG | 14.6 nM | 18.9 nM | 
6 | UCAUGAUAUGUAGGAUAUCACAUUUAUUGAUUAAUAUAUGAAUAUAGAAUUUGAGAAGGACAUUUACAUGAGGAUCACCCAUGU | 15.8 nM | 16.7 nM | 
7 | UGGUUGUCAGGAUAUUGGGUUUUUAACUUUAGUUUUAUAUUCGAGAAGGGACAUGAGGAUCACCCAUGUUACGU | 32.7 nM | 37.6 nM | 
8 | UUCAUGUGAGGAUAUAGUACUCCUUCUAUUAUUAUUGAGUAUUAGAAGGCACAUGAGGAUCACCCAUGUAGUAC | 29.8 nM | 43.4 nM | 
9 | AGUGUGUGGCAGGAUAUGCGAUUUGUCGGUGAAGCAGAAGGGUCUACAUGAGGAUCACCCAUGUGUGCGGUUGA | 141 nM | 381 nM | 
10 | GUCAGCUCGUGAGGAUAUACAUGAUAGAUCGAUUAAUUAAUUAAUUUAACAUGAGGAUCACCCAUGUAGAAGGUACGAGCUGAC | 52 nM | 66.3 nM | 
11 | CCAUGGCAUGUAGGAUAUCUCUGACAAAGUCAGAGAGAAGGACAUGAGGAUCACCCAUGUAAACCGAAAGGAACAUAGCCAUGG | 6.31 nM | 6.26 nM | 
12 | AUAUGAUAGAUAGGAUAUACAGUGGAUUUAUAAGUAGAAGGAUCAAGUGGGAAUUAUACAUGAGGAUCACCCAUGUUUUUGGAU |  |  | apparent Kd (MS2 coat protein [2]; [3]): 68.2 nM; apparent Kd (MS2 coat protein [2]; [4]): 45.8 nM
13 | GCCAUCACAUGAGGAUAUGGCACCGUUUCGGUGCCAGAAGGCAUGUCAUAAGACAUGAGGAUCACCCAUGUAGUUAAGAUGGCA |  |  | apparent Kd (MS2 coat protein [2]; [4]): 55.4 nM
14 | CUUUUGUGAGGAUAUCAGUAGUAAUAAAAUAAAAUAACUACUGAGAAGGCACAUGAGGAUCACCCAUGUUCCUC | 32 nM | 145 nM | 
15 | CUACCUUAUGAGAAGGCGAUCAUGAAACAUGAUCGAGGAUAUCAUGUAAACAUGAGGAUCACCCAUGUAUGGGUAUUAUGGUAU |  |  | apparent Kd (MS2 coat protein [2]; [3]): 91.5 nM; apparent Kd (MS2 coat protein [2]; [4]): 25.4 nM
16 | GGCCCGCGCGUGAGGAUAUGCUGAUUCUAGGAUUAGCAGAAGGCACAUGAGGAUCACCCAUGUCCAACUUGUCU | 28.6 nM | 36.1 nM | 
17 | GGAAAACAUGAGGAUCACCCAUGUGAGGAUAUUGAAACAAACAAAACAAACAAACAAACAAGAAGGCACAGGAA | 26.1 nM | 25.5 nM | 
18 | GAUCGCCGUGUCAGGAUAUCUUGUGUACCCACGUUAGAGAAGGGACAUGAGGAUCACCCAUGUACCCUGGUUUU | 17.6 nM | 19.2 nM | 
19 | CUUUUGUGAGGAUAUCAGUAGUAAAAUAAUAAAUAUACUACUGAGAAGGCACAUGAGGAUCACCCAUGUUCCUC | 37.8 nM | 233 nM | 
20 | CUUAUGUGAGGAUAUGGUGUUGGCCACAGGGAAAAGGUCCUCCAGAAGGCACAUGAGGAUCACCCAUGUAGUGA | 165 nM | 56.3 nM | 
21 | CGUGGUUGGGAGGAUAUGCACGUGAACGCUAUUGUAGAAGGUCCGACAUGAGGAUCACCCAUGUAGGUGUCACG | 168 nM | 147 nM | 
22 | AAAUAAGUUGCAGGAUAUUAUUUUUGAUAAAUAUAAGAAGGGCAACAAACCUCACAUGAGGAUCACCCAUGUACCCAUGUAUCU | 65.5 nM | 30 nM | 
23 | CGAGUUUUUGAGAAGGCAUAUUAUAUUUAUAGUCAUGUUAACAUGAGGAUCACCCAUGUUCUCUAUGAGGAUAUCAGUUUAUCG | 7.68 nM | 7.87 nM | 
24 | UGUCGGAGCAGAGGAUAUUACAUGAGGAUCACCCAUGUAUGAACCUAUAGCUGGAAACAGCAAUGUAAGAAGGCUGCUCCGACA | 23.5 nM | 338 nM | 
25 | GAGAUUUUGUAAGGAUAUACUCUGUGAUGAAGAGUAGAAGGUACUUACAUGAGGAUCACCCAUGUUUAACGAGAUACUAAUCGU |  |  | apparent Kd (MS2 coat protein [2]; [3]): 57 nM; apparent Kd (MS2 coat protein [2]; [4]): 23.3 nM
26 | AUGAUUAUACAAGGAUAUCAAUUGUAUACAAGUCUUACAUGAGGAUCACCCAUGUUAAAUUUUUUUGAGAAGGUGUGUUGUCAG |  |  | apparent Kd (MS2 coat protein [2]; [3]): 35.6 nM; apparent Kd (MS2 coat protein [2]; [4]): 30.6 nM
